# Screens from PubChem.
# T cruzi repl: inhibitors of intracellular T. cruzi growth, primary screen, luminescence, NIH3T3 host cells. actives 1.4% (n = 300,000). T. cruzi beta-gal in NIH3T3, 90 h. inhibition, % (concentration not given with the values). AID 1885, 2009;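 active means mean inhibition across valid replicates above about 55%, limit read from the data; inconclusive means mean below that limit but half or more replicates reach it; inactive means mean below it, under half of replicates reach it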;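 further: signal also drops with host cell toxicity which is not excluded here; 0% = plate median of DMSO wells and 100% = zero luminescence signal; higher percent means less beta-gal luminescence so fewer parasites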
#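 System – NIH/3T3 host cells with β-galactosidase reporter T. cruzi · Doses – single 50 nL compound addition per well in DMSO · Reagent – 5000 T. cruzi trypomastigotes/well · Medium – Low-serum DMEM with 2% FBS · Timing – ≥90 h infection period, 3 h prior cell attachment · Evaluation – parasite load inhibition, % · Technique – GalScreen luminescence, 60 min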
# XBP1 UPR activ: activators of adaptive XBP1 UPR arm, primary screen, cell-based, CHO-XBP1 luciferase reporter, luminescence, uHTS. actives 0.33% (n = 330,000). activation, % at 20 µM. AID 463104, 2010. IRE1-XBP1 UPR activation; percent of tunicamycin response, DMSO as zero;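 active means versus positive control, 20 µM dose yields 30% or more activation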;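 further: 100% = tunicamycin at 10 µg/mL and 0% = DMSO only wells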
#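 Material: CHO-XBP1 cells stably carrying IRE1-XBP1-driven luciferase reporter / Amount: 1000 cells per well / Compound: 20 µM, 1% DMSO / Times: 6 h treatment, 37 °C / Detection: luciferase luminescence / Measure: % activation of reporter signal versus tunicamycin and DMSO controls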
# CHOP UPR activ: activators of apoptotic CHOP UPR arm, primary screen, cell-based, CHO-CHOP luciferase reporter, luminescence, uHTS | AID 449763, 2010 | activation, % at 10 µM | UPR activation; percent of tunicamycin response over DMSO baseline | actives 0.34% (n = 330,000);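 active means at 10 µM dose, activation of 40% or more, normalized to positive control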;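 further: 100% = tunicamycin at 10 µg/mL and 0% = DMSO alone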
#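 Assay system: CHO-CHOP cells, stable luciferase reporter of PERK-eIF2a-CHOP signalling / Buffer or medium: F12 plus 10% serum / Compound dosing: one dose, 10 µM in 0.5% DMSO / Times: 6 h compound treatment, 37 °C / Technique: luciferase luminescence / Read-out: % reporter activation, DMSO baseline versus tunicamycin full activation / Benchmarks: tunicamycin and DMSO controls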
# CSC inhib: cancer stem cell viability inhibitors, primary screen, luminescence; inhibition, % at 7.5 µM; actives 1.1% (n = 300,000); cancer stem cell-like cells viability; AID 2717, 2010; in the data active means inhibition above about 75%; inconclusive means no clear call, values can overlap the other calls; tested in HMLE shEcad cells
# Mdm2 MdmX PPI: inhibitors of human Mdm2-MdmX association, primary screen, cell-based, luminescence, split luciferase, SaOS-2, uHTS | Protein Mdm4 (Homo sapiens) + E3 ubiquitin-protein ligase Mdm2 (Homo sapiens), … | SaOS-2 split-luciferase Mdm2/MdmX complementation | inhibition, % at 8 µM | actives 3% (n = 330,000) | AID 485346, 2010;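 active means inhibition of at least 50% at 8 µM in the primary screen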
# Beta cell apopt: inhibitors of cytokine-induced beta cell apoptosis, primary screen, luminescence | INS-1E cytokine-induced death, ATP luminescence, 48 h; percent of positive-control rescue, neutral wells zero | protection from apoptosis, % (no concentration beside the values) | actives 0.8% (n = 300,000) | AID 435005, 2010;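 active means Every replicate reaches about 75%, or at least half do and their mean reaches it too, limit read from the data; inconclusive means At least half of replicates reach the limit but their mean does not; inactive means Under half of replicates reach the limit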;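 further: 0% = cytokine-treated negative control wells and 100% = positive control rescue; higher means more ATP so stronger rescue from cytokine killing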
# Mdm2-MdmX conf: Mdm2-MdmX complex disruptors, retested hits, confirmation, luminescence, single concentration. shares compounds with Mdm2 MdmX PPI. Mdm2-MdmX binding, luminescent assay. inhibition, % at 8 µM. actives 55% (n = 10,000). AID 489028, 2010; in the data active means inhibition above about 40%
# FLuc counter: full-length luciferase signal inhibition, confirmation, counter-screen for Mdm2/MdmX interaction inhibitor project, cell-based, single concentration, SaOS-2; shares compounds with Mdm2 MdmX PPI; SaOS-2 full-length luciferase counterscreen, luminescence; inhibition, % at 8 µM; actives 77% (n = 6,200); AID 504607, 2011;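 active means mean inhibition at 8 µM reaching about 37%, which flags the compound as non-specific, limit read from the data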;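 further: p53-null SaOS-2 cells with luciferase driven by a doxycycline-inducible promoter; compound on cells about two nights before reading with doxycycline added after day one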
# Numbers without * were called inactive; ? = inconclusive; . = no result given. In the library only some 5% were active in any assay of this set; here they are far more common.
SMILES,T cruzi repl,XBP1 UPR activ,CHOP UPR activ,CSC inhib,Mdm2 MdmX PPI,Beta cell apopt,Mdm2-MdmX conf,FLuc counter
CCOC(=O)c1cnc(SCC(=O)Nc2sc(C)c(C)c2C#N)nc1N,8,3,2,-5,72*,.,7,.
O=C(CNC(=O)c1ccco1)N=Nc1c(O)n(CCc2ccccc2)c2ccccc12,28,12,0,48,62*,17,56*,106*
COc1ccccc1NC(=O)c1cc(-c2cc(OC)c(OC)c(OC)c2)nc2ccccc12,34,1,4,25,55*,9,29,.
O=C(Nc1ccc(N2CCN(C(=O)c3ccccc3)CC2)cc1)c1ccc([N+](=O)[O-])o1,45,.,.,.,.,.,.,.
COc1ccc(N(C)C(=O)C2CCCN2S(=O)(=O)c2cccc3nsnc23)c(OC)c1 (stereo not drawn),4,0,0,-2,28,-8,.,.
COc1cc(/C=C2/CCC/C(=C\c3cc(O)c(OC)c(Cl)c3)C2=O)cc(Cl)c1O,12,19,40,119*,95*,9,80*,52*
Cc1nnc2c3ccccc3c(-c3ccccc3)nn12,-31,5,-1,-18,64*,-28,28,.
O=C1CCCC(=O)N1c1ccc(Oc2ccc(Cl)cc2)cc1,-2,-1,5,-5,-3,-8,.,.
CCc1cc2cc3c(cc2nc1SCC(=O)Nc1cc(C)on1)OCO3,-65,15,10,-10,81*,23,8,.
Cc1ccc(NS(=O)(=O)c2c(C(=O)N3CCCCCC3)c(C)n(C)c2C)c(Cl)c1,0,-7,3,-15,-4,-4,.,.
Cc1cccc(NC(=O)CNC(=O)Cn2ncc(Cl)c(Cl)c2=O)c1C,.,-4,7,-8,100*,-4,56*,52*
Cc1cc(NC(=O)c2ccc(S(=O)(=O)N3CCc4ccccc43)cc2)no1,19,1,1,-33,29,2,.,.
COc1cc(OC)cc(-c2c(-c3ccc(F)cc3)c3cc(-c4ccc(SC)cc4)ccc3n2C)c1,.,3,3,.,53*,11,10,.
O=C(CSC(=O)c1ccccc1)Nc1ccccc1F,.,2,-1,-17,10,1,.,.
NC(=O)CSc1nc(C23CC4CC(CC(C4)C2)C3)nc2ccccc12,27,-3,1,55,60*,-8,38,45*
CCCCNC(=O)c1cn(CC(C)C)c(=O)c2c1c1ccccc1n2C,4,-5,1,-2,15,5,.,.
CCOC(=O)C1=C(C)Nc2nc3ccccc3n2C1c1ccccc1 (stereo not drawn),14,2,3,23,54*,-3,8,.
Fc1ccc(-c2cc(C(F)(F)F)nc(NCc3cccs3)n2)cc1,-9,0,0,29,-11,4,.,.
CC(=O)c1ccc(NC(=O)C(C)OC(=O)c2ccc(NS(=O)(=O)c3ccc(F)c(F)c3)cc2)cc1 (stereo not drawn),7,-1,5,5,3,3,.,.
Cc1nn(-c2ccccc2Cl)c(Cl)c1/C=N/Nc1nc2ccccc2s1,5,-3,-6,27,87*,7,96*,56*
O=C(CCS(=O)(=O)c1ccccc1)Nc1nc2ccc(F)cc2s1,19,-1,2,39,67*,-5,65*,72*
COc1ccc2nc(SCC(=O)N(C)C3CCCCC3)c(C#N)cc2c1,16,-1,-3,-3,24,0,.,.
Cn1nnnc1Sc1ncnc2scc(-c3ccccc3Br)c12,.,1,-1,52,70*,-33,67*,25
C=C(C)Cn1cnc2c(oc3nc4c(cc32)CCCC4)c1=O,-12,4,6,3,-28,6,.,.
C=CCn1cnc2c(c1=O)c1nc3ccccc3nc1n2/N=C/c1cc(OC)c(OC)c(OC)c1,16,11,20,41,86*,102*,75*,65*
SMILES,T cruzi repl,XBP1 UPR activ,CHOP UPR activ,CSC inhib,Mdm2 MdmX PPI,Beta cell apopt,Mdm2-MdmX conf,FLuc counter
COc1ccc(-c2nnc(Nc3nc4c(OC)cccc4s3)o2)c(OC)c1,41,3,20,.,68*,.,58*,48*
O=[N+]([O-])c1cc(CN2CCN(c3ccccc3)CC2)c(O)c2ncccc12,58*,14,10,-5,75*,95*,79*,42*
C[C@H]1CN([C@@H](C)CO)C(=O)c2cccc(NC(=O)c3ccc(-c4nccs4)cc3)c2O[C@@H]1CN(C)C(=O)Nc1cccc2ccccc12,.,-1,1,4,1,1,.,.
COc1cc2c(c(OC)c1OC)-c1ccc(OC)c(=O)cc1[C@@H](N(C)CC#CCO)CC2,22,6,2,65,51*,48,53*,117*
COc1ccc(CCNC(=O)c2nnn(CC(=O)Nc3ccc(C)cc3C)c2N)cc1OC,-6,-2,0,10,-10,-1,.,.
O=C(CN1C(=O)CS/C1=C\c1nc(-c2ccc(Cl)cc2)cs1)Nc1cccnc1Cl,-6,13,1,-7,79*,1,19,.
Cc1ccc(/C=N/Nc2ccnc3cc(Cl)ccc23)c(C)c1,68*,22,26,.,100*,101*,29,.
Cc1noc(C)c1-c1ccc2ncnc(NCC3CCCCN3C)c2c1 (stereo not drawn),.,-1,1,13,72*,3,47*,73*
COc1ccc(CC(=O)Nc2cccc3c2CCCC3)cc1,-5,-3,1,-6,14,-1,.,.
CCOc1cc(C(=O)O/N=C(\N)c2ccccn2)cc(OCC)c1OCC,31,2,3,-7,77*,3,68*,85*
